Test results published in ChEMBL document CHEMBL2390926, “Identification of novel FLT3 kinase inhibitors” (Eur J Med Chem, 2013).
Activity calls are given as the source filed them. The rule behind the calls is not given here.

How the values were obtained:
[1] = target: Tyrosine-protein kinase Yes (Homo sapiens) (UniProt P07947); assay: Inhibition of YES (unknown origin) transfected in mouse Ba/F3 cells at 1 uM after 24 hrs; assay type: cell-based; conditions: BaF3
[2] = target: T1, Tyrosine-protein kinase receptor TYRO3 (Homo sapiens) (UniProt Q06418); assay: Inhibition of TYRO3 (unknown origin) transfected in mouse Ba/F3 cells at 1 uM after 24 hrs; assay type: cell-based; conditions: BaF3
T1 sequence (whole entry): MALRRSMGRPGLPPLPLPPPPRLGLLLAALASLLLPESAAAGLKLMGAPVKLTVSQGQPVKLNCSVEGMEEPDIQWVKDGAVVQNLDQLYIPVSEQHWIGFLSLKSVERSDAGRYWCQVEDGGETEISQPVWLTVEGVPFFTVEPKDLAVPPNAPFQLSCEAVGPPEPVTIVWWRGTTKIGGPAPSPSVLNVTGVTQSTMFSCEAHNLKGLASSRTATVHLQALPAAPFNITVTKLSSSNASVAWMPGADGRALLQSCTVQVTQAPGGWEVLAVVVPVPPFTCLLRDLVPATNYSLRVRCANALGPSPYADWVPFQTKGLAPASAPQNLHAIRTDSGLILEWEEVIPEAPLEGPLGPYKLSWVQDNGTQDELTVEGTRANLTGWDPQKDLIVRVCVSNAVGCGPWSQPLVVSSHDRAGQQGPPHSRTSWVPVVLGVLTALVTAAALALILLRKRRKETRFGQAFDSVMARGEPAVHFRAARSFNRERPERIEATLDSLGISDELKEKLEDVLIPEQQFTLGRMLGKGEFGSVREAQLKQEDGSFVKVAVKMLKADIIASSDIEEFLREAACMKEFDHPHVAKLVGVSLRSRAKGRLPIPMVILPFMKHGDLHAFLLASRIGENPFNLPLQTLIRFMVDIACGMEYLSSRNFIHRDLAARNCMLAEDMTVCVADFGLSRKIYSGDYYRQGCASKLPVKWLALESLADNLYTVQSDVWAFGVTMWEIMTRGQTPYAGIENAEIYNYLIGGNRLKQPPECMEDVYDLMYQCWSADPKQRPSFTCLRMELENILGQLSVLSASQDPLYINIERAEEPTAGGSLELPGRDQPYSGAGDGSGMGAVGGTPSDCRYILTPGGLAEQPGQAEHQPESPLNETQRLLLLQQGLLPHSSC

[3] = target: T2, Non-receptor tyrosine-protein kinase TNK1 (Homo sapiens) (UniProt Q13470); assay: Inhibition of TNK1 (unknown origin) transfected in mouse Ba/F3 cells at 1 uM after 24 hrs; assay type: cell-based; conditions: BaF3
T2 sequence (whole entry): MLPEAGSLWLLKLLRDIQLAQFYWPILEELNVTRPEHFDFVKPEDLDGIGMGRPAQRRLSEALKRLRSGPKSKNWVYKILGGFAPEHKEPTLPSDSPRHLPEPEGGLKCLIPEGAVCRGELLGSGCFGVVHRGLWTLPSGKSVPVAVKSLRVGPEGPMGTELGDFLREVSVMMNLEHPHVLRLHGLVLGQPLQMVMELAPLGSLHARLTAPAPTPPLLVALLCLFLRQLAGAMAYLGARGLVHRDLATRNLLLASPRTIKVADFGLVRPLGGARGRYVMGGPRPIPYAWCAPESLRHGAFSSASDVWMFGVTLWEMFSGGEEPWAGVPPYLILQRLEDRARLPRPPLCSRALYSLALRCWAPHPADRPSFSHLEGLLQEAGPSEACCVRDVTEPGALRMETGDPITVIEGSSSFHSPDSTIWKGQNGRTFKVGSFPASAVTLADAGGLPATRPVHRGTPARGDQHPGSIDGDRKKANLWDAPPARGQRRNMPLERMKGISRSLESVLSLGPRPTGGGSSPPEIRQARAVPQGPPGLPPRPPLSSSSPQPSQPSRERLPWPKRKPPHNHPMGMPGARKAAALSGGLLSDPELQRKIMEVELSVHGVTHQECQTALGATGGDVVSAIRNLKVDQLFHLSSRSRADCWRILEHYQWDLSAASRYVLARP

[4] = target: Proto-oncogene tyrosine-protein kinase ROS (Homo sapiens) (UniProt P08922); assay: Inhibition of ROS1 (unknown origin) transfected in mouse Ba/F3 cells at 1 uM after 24 hrs; assay type: cell-based; conditions: BaF3
[5] = target: Leukocyte tyrosine kinase receptor (Homo sapiens) (UniProt P29376); assay: Inhibition of LTK (unknown origin) transfected in mouse Ba/F3 cells at 1 uM after 24 hrs; assay type: cell-based; conditions: BaF3
Summary of the method: (§1)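 Kinase specificity panel: each Ba/F3 line transformed with one of 24 tyrosine kinases depends on that kinase to grow. Cells were given compound at 1 or 5 µM for 24 h, with DMSO as comparator. Percentage growth was read by ATP-lite luminescence and reported as mean ± SEM.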

[6] = target: Insulin-like growth factor 1 receptor (Homo sapiens) (UniProt P08069); assay: Inhibition of IGF1R (unknown origin) transfected in mouse Ba/F3 cells at 1 uM after 24 hrs; assay type: cell-based; conditions: BaF3; summary of the method: as §1
[7] = target: Tyrosine-protein kinase HCK (Homo sapiens) (UniProt P08631); assay: Inhibition of HCK (unknown origin) transfected in mouse Ba/F3 cells at 1 uM after 24 hrs; assay type: cell-based; conditions: BaF3; summary of the method: as §1
[8] = target: Tyrosine-protein kinase Fyn (Homo sapiens) (UniProt P06241); assay: Inhibition of FYN (unknown origin) transfected in mouse Ba/F3 cells at 1 uM after 24 hrs; assay type: cell-based; conditions: BaF3; summary of the method: as §1
[9] = target: Fibroblast growth factor receptor 3 (Homo sapiens) (UniProt P22607); assay: Inhibition of FGFR3 (unknown origin) transfected in mouse Ba/F3 cells at 1 uM after 24 hrs; assay type: cell-based; conditions: BaF3; summary of the method: as §1
[10] = target: Epidermal growth factor receptor (Homo sapiens) (UniProt P00533); assay: Inhibition of EGFR (unknown origin) transfected in mouse Ba/F3 cells at 1 uM after 24 hrs; assay type: cell-based; conditions: BaF3; summary of the method: as §1
[11] = target: Tyrosine-protein kinase ABL2 (Homo sapiens) (UniProt P42684); assay: Inhibition of ABL2 (unknown origin) transfected in mouse Ba/F3 cells at 1 uM after 24 hrs; assay type: cell-based; conditions: BaF3; summary of the method: as §1
[12] = tested on: HEL; assay: Cytotoxicity against human HEL cells after 72 hrs by plate reader analysis; assay type: functional, cell-based
[13] = Cytotoxicity against mouse BA/F3 cells transfected with FLT3-ITD after 24 hrs by plate reader analysis in presence of IL3; conditions: BaF3, 24 h

Chain of Tyrosine-protein kinase ABL2 (Homo sapiens) (P42684 whole entry): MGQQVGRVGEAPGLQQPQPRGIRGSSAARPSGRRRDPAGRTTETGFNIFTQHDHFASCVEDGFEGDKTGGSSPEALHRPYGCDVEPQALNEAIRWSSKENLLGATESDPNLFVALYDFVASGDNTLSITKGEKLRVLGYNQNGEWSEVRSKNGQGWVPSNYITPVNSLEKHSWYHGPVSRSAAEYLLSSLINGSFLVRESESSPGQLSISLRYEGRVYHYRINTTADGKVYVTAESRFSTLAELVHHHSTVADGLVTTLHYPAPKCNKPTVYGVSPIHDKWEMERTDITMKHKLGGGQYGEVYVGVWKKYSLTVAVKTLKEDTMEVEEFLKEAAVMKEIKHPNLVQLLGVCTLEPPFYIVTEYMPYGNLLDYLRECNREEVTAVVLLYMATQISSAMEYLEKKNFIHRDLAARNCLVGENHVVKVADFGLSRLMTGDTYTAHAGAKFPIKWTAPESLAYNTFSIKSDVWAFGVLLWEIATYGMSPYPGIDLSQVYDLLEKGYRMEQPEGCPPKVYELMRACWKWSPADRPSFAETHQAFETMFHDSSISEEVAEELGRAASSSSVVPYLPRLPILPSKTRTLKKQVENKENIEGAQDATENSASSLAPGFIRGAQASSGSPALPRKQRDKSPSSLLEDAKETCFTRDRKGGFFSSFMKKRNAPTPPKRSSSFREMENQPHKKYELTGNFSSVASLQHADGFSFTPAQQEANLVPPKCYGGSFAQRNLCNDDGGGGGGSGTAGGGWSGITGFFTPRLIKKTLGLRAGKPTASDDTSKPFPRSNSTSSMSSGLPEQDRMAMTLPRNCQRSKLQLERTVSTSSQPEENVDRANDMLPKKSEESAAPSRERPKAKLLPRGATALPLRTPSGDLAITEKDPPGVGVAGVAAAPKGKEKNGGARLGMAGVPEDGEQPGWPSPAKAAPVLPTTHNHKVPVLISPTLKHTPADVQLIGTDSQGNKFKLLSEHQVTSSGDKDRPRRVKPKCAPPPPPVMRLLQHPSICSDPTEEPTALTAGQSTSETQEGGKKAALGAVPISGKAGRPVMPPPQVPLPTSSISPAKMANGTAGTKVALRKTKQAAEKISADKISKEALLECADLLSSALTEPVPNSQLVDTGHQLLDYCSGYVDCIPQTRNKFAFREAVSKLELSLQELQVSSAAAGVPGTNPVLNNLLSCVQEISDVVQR
Chain of Tyrosine-protein kinase Yes (Homo sapiens) (P07947 2-543 limits assumed): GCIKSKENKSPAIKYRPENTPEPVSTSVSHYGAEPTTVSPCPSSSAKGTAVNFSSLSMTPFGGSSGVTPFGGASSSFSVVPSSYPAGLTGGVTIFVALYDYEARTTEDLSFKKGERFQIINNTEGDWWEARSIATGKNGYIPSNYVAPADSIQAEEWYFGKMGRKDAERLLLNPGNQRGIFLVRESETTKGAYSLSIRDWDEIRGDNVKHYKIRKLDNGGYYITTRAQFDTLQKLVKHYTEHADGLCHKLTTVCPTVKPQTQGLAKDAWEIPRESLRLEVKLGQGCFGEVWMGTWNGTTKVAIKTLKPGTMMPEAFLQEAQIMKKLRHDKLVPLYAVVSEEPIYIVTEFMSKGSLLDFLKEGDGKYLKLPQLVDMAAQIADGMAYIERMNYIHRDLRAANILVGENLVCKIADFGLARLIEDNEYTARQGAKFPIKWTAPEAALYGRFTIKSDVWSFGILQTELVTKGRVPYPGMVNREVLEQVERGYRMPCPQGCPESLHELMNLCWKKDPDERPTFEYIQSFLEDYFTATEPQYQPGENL
Chain of Tyrosine-protein kinase Fyn (Homo sapiens) (P06241 2-537 limits assumed): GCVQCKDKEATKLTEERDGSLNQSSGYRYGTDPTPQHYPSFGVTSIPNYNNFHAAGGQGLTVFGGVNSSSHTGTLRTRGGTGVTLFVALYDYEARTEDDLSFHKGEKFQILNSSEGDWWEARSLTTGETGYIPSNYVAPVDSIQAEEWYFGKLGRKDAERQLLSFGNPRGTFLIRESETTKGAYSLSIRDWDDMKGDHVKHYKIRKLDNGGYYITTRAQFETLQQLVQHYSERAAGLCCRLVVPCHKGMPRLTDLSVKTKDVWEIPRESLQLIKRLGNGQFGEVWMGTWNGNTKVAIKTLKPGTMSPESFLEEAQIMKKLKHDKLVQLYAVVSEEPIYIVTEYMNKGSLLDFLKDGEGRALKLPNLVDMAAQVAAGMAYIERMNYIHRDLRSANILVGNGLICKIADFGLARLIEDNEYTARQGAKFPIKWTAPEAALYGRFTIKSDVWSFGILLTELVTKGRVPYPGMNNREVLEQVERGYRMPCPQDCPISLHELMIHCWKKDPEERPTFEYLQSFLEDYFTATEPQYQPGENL
Chain of Leukocyte tyrosine kinase receptor (Homo sapiens) (P29376 whole entry): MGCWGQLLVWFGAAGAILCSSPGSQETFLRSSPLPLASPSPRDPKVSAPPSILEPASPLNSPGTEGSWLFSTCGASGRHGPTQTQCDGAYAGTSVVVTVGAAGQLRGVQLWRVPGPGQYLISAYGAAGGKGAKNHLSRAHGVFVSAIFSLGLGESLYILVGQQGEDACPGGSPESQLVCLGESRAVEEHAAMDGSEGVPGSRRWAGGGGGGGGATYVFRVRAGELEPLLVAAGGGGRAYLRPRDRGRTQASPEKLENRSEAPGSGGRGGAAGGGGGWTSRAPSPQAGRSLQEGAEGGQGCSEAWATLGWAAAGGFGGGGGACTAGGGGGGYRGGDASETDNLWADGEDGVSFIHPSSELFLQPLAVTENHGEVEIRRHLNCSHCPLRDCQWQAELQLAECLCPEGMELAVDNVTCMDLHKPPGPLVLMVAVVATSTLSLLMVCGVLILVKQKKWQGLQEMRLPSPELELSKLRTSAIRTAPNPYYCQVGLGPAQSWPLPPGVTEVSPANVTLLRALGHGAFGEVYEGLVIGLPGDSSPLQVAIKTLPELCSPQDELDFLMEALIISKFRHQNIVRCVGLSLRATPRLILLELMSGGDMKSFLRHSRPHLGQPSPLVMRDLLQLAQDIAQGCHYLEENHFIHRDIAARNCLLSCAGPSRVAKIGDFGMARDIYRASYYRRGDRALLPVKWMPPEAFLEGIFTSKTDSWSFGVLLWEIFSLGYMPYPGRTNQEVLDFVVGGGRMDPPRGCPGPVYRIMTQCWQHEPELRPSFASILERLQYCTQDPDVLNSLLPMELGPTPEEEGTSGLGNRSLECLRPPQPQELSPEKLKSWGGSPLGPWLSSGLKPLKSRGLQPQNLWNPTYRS
Chain of Tyrosine-protein kinase HCK (Homo sapiens) (P08631 2-526 limits assumed): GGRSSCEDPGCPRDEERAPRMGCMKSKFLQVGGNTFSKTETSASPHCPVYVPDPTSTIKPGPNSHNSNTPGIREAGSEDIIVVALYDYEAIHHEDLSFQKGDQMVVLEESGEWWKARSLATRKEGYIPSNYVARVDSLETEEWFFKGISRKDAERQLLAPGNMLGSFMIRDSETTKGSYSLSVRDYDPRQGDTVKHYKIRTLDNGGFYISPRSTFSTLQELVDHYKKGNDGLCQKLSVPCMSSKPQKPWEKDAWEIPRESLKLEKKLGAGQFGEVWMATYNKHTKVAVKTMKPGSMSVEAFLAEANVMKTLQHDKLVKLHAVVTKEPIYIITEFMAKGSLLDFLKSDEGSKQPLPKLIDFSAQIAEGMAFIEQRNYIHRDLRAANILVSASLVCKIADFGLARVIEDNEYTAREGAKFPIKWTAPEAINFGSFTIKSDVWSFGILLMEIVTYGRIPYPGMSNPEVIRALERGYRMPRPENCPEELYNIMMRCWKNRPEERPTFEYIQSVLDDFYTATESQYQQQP
Chain of Epidermal growth factor receptor (Homo sapiens) (P00533 whole entry): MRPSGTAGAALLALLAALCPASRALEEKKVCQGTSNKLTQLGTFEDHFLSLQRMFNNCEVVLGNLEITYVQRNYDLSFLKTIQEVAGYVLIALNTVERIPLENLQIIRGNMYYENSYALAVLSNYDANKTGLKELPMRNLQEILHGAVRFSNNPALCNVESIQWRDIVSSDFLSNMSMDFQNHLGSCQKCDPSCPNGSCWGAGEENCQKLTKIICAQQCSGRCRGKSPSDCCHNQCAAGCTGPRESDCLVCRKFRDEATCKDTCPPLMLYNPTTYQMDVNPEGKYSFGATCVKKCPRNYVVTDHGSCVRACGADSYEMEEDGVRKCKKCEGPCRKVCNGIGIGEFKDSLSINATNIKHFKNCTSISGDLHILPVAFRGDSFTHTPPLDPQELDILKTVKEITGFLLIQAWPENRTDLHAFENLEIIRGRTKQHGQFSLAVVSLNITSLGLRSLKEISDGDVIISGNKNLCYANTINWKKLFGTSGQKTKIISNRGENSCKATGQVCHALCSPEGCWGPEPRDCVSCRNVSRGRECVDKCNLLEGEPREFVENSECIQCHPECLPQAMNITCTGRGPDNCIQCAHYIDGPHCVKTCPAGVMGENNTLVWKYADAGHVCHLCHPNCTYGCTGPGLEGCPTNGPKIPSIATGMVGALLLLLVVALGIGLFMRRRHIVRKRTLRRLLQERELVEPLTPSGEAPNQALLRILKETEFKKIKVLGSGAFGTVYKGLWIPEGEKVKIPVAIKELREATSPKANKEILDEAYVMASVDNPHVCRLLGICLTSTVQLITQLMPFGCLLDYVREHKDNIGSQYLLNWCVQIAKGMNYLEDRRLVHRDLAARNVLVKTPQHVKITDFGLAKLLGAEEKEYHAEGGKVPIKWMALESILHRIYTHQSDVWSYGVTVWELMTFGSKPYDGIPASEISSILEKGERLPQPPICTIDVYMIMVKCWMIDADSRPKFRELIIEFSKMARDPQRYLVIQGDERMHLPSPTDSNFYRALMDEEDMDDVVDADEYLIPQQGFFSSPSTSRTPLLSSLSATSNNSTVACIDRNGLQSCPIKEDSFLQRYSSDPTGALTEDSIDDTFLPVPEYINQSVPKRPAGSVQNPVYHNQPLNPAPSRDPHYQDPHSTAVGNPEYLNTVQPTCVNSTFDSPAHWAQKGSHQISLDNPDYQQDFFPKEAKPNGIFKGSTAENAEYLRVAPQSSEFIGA

| SMILES | inhibition [1] | inhibition [2] | inhibition [3] | inhibition [4] | inhibition [5] | inhibition [6] | inhibition [7] | inhibition [8] | inhibition [9] | inhibition [10] | inhibition [11] | EC50 [12] [µM] | EC50 [13] [µM] |
| --- | --- | --- | --- | --- | --- | --- | --- | --- | --- | --- | --- | --- | --- |
| COc1ccc(C(=O)Nc2cc(-c3ccccc3)[nH]n2)cc1 | inactive | inactive | inactive | inactive | inactive | inactive | inactive | inactive | inactive | inactive | inactive | 47 | 18 |
| Fc1ccc(-c2n[nH]cc2-c2ccncc2)cc1Cl |  |  |  |  |  |  |  |  |  |  |  | 1000 | 16 |
| Cc1ccc(-c2cc(NC(=O)c3ccc(F)cc3)[nH]n2)cc1 | inactive | inactive | inactive | inactive | inactive | inactive | inactive | inactive | inactive | inactive | inactive | 1000 | 23 |
| Cc1cccc(C(=O)Nc2cc(-c3ccc(F)cc3)n[nH]2)c1 | inactive | inactive | inactive | inactive | inactive | inactive | inactive | inactive | inactive | inactive | inactive | 62 | 21 |
| Cc1ccc(-n2cnc3cc(Nc4nnc(C)c5ccccc45)ccc32)cc1 |  |  |  |  |  |  |  |  |  |  |  | 14 | 19 |
